# High-throughput results from PubChem BioAssay.
# The sample as a whole holds a higher share of hits than the screen did.
# T cell HTS = T cell immune modulators affecting CD8 T cell-vesicle binding. 2C CD8+ T cell-vesicle binding, flow cytometry; hits give low values. response (vesicle binding), % at 7 µM. 0.068% of 330,000 active. AID 2052;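 active = response, share of CD8 T cells binding vesicles, and their 90th percentile fluorescence all below set limits, cut at about 80% in these data, passing the limit was not always enough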;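 note: values below 100% mean blocked vesicle binding to the CD8+ T cells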
#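 System: murine 2C transgenic CD8+ T lymphocytes; also added: QL9-loaded Drosophila micro-vesicles; times: binding 1.5 h at 37 °C; measured by: flow cytometry, PE anti-B7-1 (FL2) versus Alexa647 anti-CD8 (FL8), PFA-fixed; control set: Peptide-free naked vesicles (low) and QL9 vesicles with 0.7% DMSO vehicle (high)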
# ALR H2O2 inh = inhibitors of human sulfhydryl oxidase ALR. 3.8% of 290,000 active. AID 485317. inhibition, % (test concentration not listed). purified ALR, DTT oxidation, H2O2 HRP-luminol luminescence. P55789;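 active = mean replicate inhibition above about 79%, with every replicate also reaching it, limit read from the data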
# Target sequence (P55789 whole entry, looked up): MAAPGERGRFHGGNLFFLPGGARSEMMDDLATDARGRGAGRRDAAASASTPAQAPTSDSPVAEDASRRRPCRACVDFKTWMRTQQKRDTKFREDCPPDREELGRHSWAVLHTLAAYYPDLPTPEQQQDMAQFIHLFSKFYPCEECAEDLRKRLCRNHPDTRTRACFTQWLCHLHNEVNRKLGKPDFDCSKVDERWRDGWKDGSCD
# N-glyco inh = blocks N-linked glycosylation in D54 reporter cells; D54 ERlucT glycosylation luciferase reporter, 24 h; percent of 100 nM tunicamycin response; reporter increase, % at 12.5 µM; 0.23% of 360,000 active; AID 588692;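 active = mean luciferase reporter signal, scaled so untreated is 0 and the glycosylation-blocking control 100, at or above a set limit in every replicate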;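 note: luciferase carries N-glycosylation sites so blocking glycosylation raises the light; 0% = median of neutral control wells and 100% = median of 100 nM tunicamycin wells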
# Starred values were filed as active, the others as inactive; i = inactive; ? = inconclusive; nt = no result shown.
SMILES,T cell HTS,ALR H2O2 inh,N-glyco inh
Cc1ccc(NC(=O)CSc2nnc(C)c(=O)n2N)cc1Cl,394.6,48.2,0.9
COc1ccc2c(c1)[C@H]1[C@H](CO2)[C@H](c2ccccc2)[C@]2(C)C(=O)Nc3cc(OC)c(OC)cc3C(=O)N12,nt,nt,59.2*
CCOC(=O)Nc1ccc2c(c1)ncn2C1CCCCC1,196.4,83.6*,-0.8
O=C(COC(=O)COc1ccc(Br)cc1)NNC(=O)c1ccccc1,292.6,-0.6,-1.4
O=C(O)Cn1c(SCc2cccc3ccccc23)nc2ccccc21,231.0,97.8*,1.5
N#Cc1c(SCC(=O)Nc2cccc(C(F)(F)F)c2)sc2c(O)cc(=O)[nH]c12,258.5,99.4*,-0.5
COc1cc(OC)cc(C(=O)NCCCCCCNC(=O)c2cc(OC)cc(OC)c2)c1,244.2,nt,2.1
Cc1nc(Br)c(Br)n1Cc1ccccc1,nt,nt,-1.1
Cc1onc(-c2ccccc2)c1C(=O)NNC(=S)NC(=O)/C=C/c1ccccc1,356.7,76.3*,1.0
O=C(N/N=C/c1c[nH]c2ccccc12)c1cccc(O)c1,321.3,24.0,3.0
Fc1ccccc1/C=N/n1c(C2CCCCC2)n[nH]c1=S,693.2,nt,-0.4
Cc1cc(C)n(-c2ccc(C(=O)Nc3nc4ccccc4s3)cc2)n1,173.0,-3.6,-2.1
CCn1c(CCC(N)=O)nnc1SCC(=O)Nc1cccc(S(=O)(=O)N2CCCC2)c1,415.0,21.9,2.0
COc1cc(/C=N/n2c(C3CCCCC3)n[nH]c2=S)cc(OC)c1O,396.6,99.1*,2.6
O=C(CCNS(=O)(=O)c1ccccc1C(F)(F)F)N1CCN(S(=O)(=O)c2cccc(Cl)c2)CC1,165.9,-0.4,-0.4
O=C(CCSCc1ccccc1Cl)NCc1ccco1,376.4,93.3*,0.1
COCCN1C[C@@H](CO)O[C@@H](n2cnc3c(NCc4ccncc4)ncnc32)C1,nt,nt,0.9
COc1cccc(CNC(=O)CCNC(=O)C2CCN(S(=O)(=O)c3ccccc3)CC2)c1,420.1,1.3,1.2
Cc1ccc(N(CC(=O)NCC2CCCO2)C(=O)CCC(=O)Nc2nccs2)cc1 (stereo not given),359.4,0.6,1.6
CC(CC(=O)c1ccccc1)=NCC(O)CN=C(C)CC(=O)c1ccccc1 (stereo not given),nt,nt,0.6
COc1ccc(/C=C/C(=O)NC(=S)NNC(=O)c2ccco2)cc1,434.6,85.6*,9.8
CC(C)C[C@H]1CNC(=S)N1CC1CCCN1C[C@H](CC(C)C)N1C[C@H](CC(C)C)N(CCc2ccccc2)C1=S (stereo not given in full),nt,nt,-12.1
Oc1c(Br)cc(/C=N/n2c(-c3ccccc3)n[nH]c2=S)c(O)c1Br,169.5,?,0.4
COc1ccccc1OCC(=O)NNC(=S)NC(=O)c1ccco1,412.6,89.2*,1.2
Cc1cc(C)cc(NC(=O)c2cccc(N3C(=O)C4C5C=CC(C5)C4C3=O)c2)c1 (stereo not given),nt,nt,1.8
SMILES,T cell HTS,ALR H2O2 inh,N-glyco inh
CC(C)C(N)c1csc(NC(=O)Nc2ccc(OC(F)(F)F)cc2)n1 (stereo not given),nt,nt,-6.2
Cc1ccc(NC(=O)c2cnc(SCC(=O)c3ccccc3)n(C)c2=O)cc1,294.4,0.6,4.9
COc1ccc(NC(=O)CSc2nc3ccsc3c(=O)n2Cc2ccccn2)c(OC)c1,228.9,95.8*,21.9
Cc1nc(C(F)(F)F)c(C(=O)O)cc1-c1nc(-c2ccccc2)cs1,237.5,94.7*,3.5
N#Cc1c(NC(=O)C2CC=CCC2C(=O)O)sc2c1CCCCCC2 (stereo not given),711.1,nt,0.8
CCOC(=O)CSC1=NC(=O)/C(=C/c2ccc(Br)cc2)S1,247.3,?,4.6
COc1ccc(-c2cc(C(F)F)n3ncc(C(=O)n4ccnc4C)c3n2)cc1,189.4,98.8*,21.3
OCC#Cc1ncc(C(F)(F)F)cc1Cl,384.2,0.6,-0.1
O=C(O)c1cccnc1SCc1ccccc1Cl,510.8,6.2,-0.2
Cc1ccc(C2=NCCn3nc4cc([N+](=O)[O-])ccc4c32)cc1,179.9,-11.4,1.0
CCCCc1cc(=O)oc2c(CN(C)C)c(O)ccc12,187.6,93.8*,-0.3
COc1ccccc1NS(=O)(=O)c1cccc(C(=O)N/N=C/c2c(CO)cnc(C)c2O)c1,194.2,25.1,1.9
CC1=C(C(=O)Nc2ccccc2C(=O)N2CCN(c3ccccc3)CC2)SCCO1,nt,nt,0.1
NC1=NC[C@H](Cc2ccccc2)N1CCCCC1CCCCC1,168.8,-54.9,14.9
CCC(=O)NC(c1cc(Cl)c2ccccc2c1O)C(C)C (stereo not given),265.2,94.7*,-0.6
COC(=O)c1cccc(NC(=O)CN2CCc3ccccc3C2)c1,156.2,1.7,0.3
CCOC(=O)N1CCC(N2C(=O)c3ccc(C(=O)O)cc3C2=O)CC1,196.9,2.8,0.1
COc1cc2c(cc1OC)C(C)N(C(=O)c1cc(Cl)nc(Cl)c1)CC2 (stereo not given),354.2,0.7,11.5
CC(C)C[C@H](NC(=O)OC(C)(C)C)c1nnc(SCC(=O)Nc2ccc(Br)cc2)o1,469.7,-5.5,-0.2
O=C(NCCCN1CCOCC1)c1c(-c2ccccc2)sc2ccccc12,468.8,nt,0.6
C[C@@]12C(=O)Nc3ccc(F)cc3C(=O)N1[C@H]1c3cc(Br)ccc3OC[C@@H]1[C@@H]2c1ccccc1,i,1.6,17.4
COc1ccc(-c2cc(C)no2)cc1S(=O)(=O)Nc1ccccc1,450.0,0.0,44.8*
Cc1ccc(C(=O)c2cc3c(cc2N)OCCO3)cc1,213.9,nt,-1.4
COc1cc(/C=C(\CC(=O)O)c2nc3ccccc3s2)ccc1OCC(=O)Nc1ccccc1F,nt,nt,1.2
CCN(CC)S(=O)(=O)c1ccc(NC2c3ccccc3C(=O)N2CCN2CCOCC2)cc1 (stereo not given),612.2,-5.1,0.2
SMILES,T cell HTS,ALR H2O2 inh,N-glyco inh
COc1cc(/C=N/N(C)c2ccccc2)ccc1O,124.5,98.9*,-5.5
S=C(NCCNC(=S)Nc1ccccc1)Nc1ccccc1,280.0,-11.8,9.7
COCCCN(Cc1cccs1)S(=O)(=O)c1c[nH]c(C(=O)OC)c1,121.6,0.9,1.4
CC1C/C(=N/Nc2nc3ccccc3[nH]2)CC(C)(C)C1 (stereo not given),89.3,98.7*,-0.8
CCN(CC)c1ccc(/C=N/NC(=S)NCc2ccco2)cc1,997.8,98.6*,-3.5
C=CCN(c1ccccc1)S(=O)(=O)c1cccc(C(=O)NCC2CCCO2)c1 (stereo not given),208.1,0.3,0.4
Cc1ccc(C)c(OCCCC(=O)Nc2nccs2)c1,292.3,2.3,-0.9
CC/C(=N/OC(=O)c1cccc(C)c1)C(=O)c1cccs1,501.9,91.4*,1.6
CC(C)(C)c1ccc(C(=O)N2CCC2(C)C(=O)NCc2ccc3c(c2)OCO3)cc1 (stereo not given),nt,nt,0.1
Cc1sc2nc(CSCC(=O)N3CC(C)OC(C)C3)[nH]c(=O)c2c1C (stereo not given),nt,nt,2.7
CC1=NN(c2ccc(C)cc2)C(=O)/C1=C\C=C\c1ccccc1,139.1,-3.8,?
